By inhibition is commonly meant the percentage by which the read-out fell short of the control. Broadly, the IC50 is the midpoint of a concentration-inhibition curve.

The target of test [1] is Angiotensin-converting enzyme (Homo sapiens) (UniProt P12821). Put plainly: Inhibition of ACE at 1 mg/ml. The method, boiled down: (§1)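 ACE extract (10 µg total protein) preincubated with sample for 30 min at 37 °C. HHL substrate then added for 15 min at 37 °C. NaOH and O-phthaldialdehyde added, stopped after 10 min with HCl. His-Leu fluorescence read at ex 405/em 535 nm. % inhibition = 100×(N−S)/(N−B) against negative and blank controls. Captopril positive control; at least three determinations.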

Test [2] shares this target. Put plainly: Inhibition of ACE at 0.1 mg/ml. The method, boiled down: as §1
In another test the test system is Human alphaherpesvirus 2. Put plainly: Antiviral activity against HSV2 333 infected in african green monkey Vero cells assessed as virus-induced cytopathic effect at 250 ug/ml. The format is functional, organism-based. The method, boiled down: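 Vero cells infected with HSV-2 (strain 333); inhibition of viral replication read as cytopathic effect (CPE); compounds tested at 250 µg/mL; acyclovir as positive drug control.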
For orientation: Cytopathic effects are the visible damage that an infection or toxin causes in cultured cells.

Test [3] can be described thus: Cytotoxicity against human N04 cells by SRB assay. The format is functional, cell-based. The method in brief:
(§2)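 Sulforhodamine B (SRB) cytotoxicity assay on human tumour lines: breast cancer Bre04, lung cancer Lu04 and neuroma N04.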
(In SRB staining, fixed cells bind dye roughly in proportion to their protein.)

Test [4] in a line: Cytotoxicity against human Bre04 cells by SRB assay. The format is functional, cell-based. The method, boiled down: as §2
Test [5] can be described thus: Cytotoxicity against human Lu04 cells by SRB assay. The format is functional, cell-based. The method in brief: as §2

Active and inactive are the calls of the source. No cut-off for these calls is given here. Where a SMILES comes first, the peptide text is derived from it. Some results are limits rather than exact numbers.

Sequence of Angiotensin-converting enzyme (Homo sapiens) (P12821 whole entry): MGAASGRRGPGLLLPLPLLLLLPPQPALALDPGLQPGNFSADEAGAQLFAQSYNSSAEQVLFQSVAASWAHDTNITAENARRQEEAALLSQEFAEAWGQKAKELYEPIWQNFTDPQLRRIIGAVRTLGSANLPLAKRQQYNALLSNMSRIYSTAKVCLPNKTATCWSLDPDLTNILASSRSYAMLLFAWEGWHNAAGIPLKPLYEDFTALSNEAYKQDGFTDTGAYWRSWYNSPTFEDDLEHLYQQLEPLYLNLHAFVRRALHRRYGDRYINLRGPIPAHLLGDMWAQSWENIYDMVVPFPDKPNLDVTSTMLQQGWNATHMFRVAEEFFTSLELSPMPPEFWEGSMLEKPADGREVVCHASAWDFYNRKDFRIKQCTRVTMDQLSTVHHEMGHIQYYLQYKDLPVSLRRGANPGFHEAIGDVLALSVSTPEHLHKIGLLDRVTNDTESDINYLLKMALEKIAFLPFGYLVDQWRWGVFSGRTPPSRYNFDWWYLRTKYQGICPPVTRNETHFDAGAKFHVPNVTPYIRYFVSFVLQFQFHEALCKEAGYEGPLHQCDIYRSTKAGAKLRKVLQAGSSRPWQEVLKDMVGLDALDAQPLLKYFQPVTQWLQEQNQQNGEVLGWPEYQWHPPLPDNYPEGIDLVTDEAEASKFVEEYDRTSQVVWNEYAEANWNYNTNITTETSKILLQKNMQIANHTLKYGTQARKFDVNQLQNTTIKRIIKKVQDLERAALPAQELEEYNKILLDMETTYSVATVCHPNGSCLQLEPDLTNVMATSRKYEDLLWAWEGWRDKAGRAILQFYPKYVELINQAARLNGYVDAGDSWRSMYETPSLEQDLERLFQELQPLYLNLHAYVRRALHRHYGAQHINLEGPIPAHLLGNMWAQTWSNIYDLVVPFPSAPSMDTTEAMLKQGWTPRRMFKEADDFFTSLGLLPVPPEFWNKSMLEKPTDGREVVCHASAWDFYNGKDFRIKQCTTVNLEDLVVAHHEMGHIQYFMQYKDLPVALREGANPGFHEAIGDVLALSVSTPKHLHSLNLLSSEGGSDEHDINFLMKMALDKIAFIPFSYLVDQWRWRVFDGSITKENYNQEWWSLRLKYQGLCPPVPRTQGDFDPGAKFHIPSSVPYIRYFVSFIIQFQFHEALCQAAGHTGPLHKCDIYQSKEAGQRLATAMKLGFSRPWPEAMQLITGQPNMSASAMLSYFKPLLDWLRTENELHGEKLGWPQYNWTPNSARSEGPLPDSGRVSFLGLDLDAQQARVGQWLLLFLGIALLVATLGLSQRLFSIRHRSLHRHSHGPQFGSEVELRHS

In the case of `COc1cc(/C=C/C(=O)O[C@H]2[C@H](O[C@@H]3O[C@@H](C)[C@H](O)[C@@H](O)[C@H]3O)[C@H]3O[C@@H](c4ccc(O)c(O)c4)CO[C@@H]3O[C@@H]2CO)ccc1O`, the inhibition in test [1] was 99.8%; in test [2], 67.5%. In the test on Human alphaherpesvirus 2, the result was inactive.

On to `C[C@@H]1O[C@@H](O[C@H]2[C@H](O)[C@@H](COC(=O)/C=C/c3ccc(O)c(O)c3)O[C@H]3OC[C@H](c4ccc(O)c(O)c4)O[C@@H]32)[C@H](O)[C@H](O)[C@H]1O`, for which the values for the inhibition in test [1] and in test [2] were 99.3% and 71.4%, respectively. The result in the test with Human alphaherpesvirus 2 was inactive.

Turning to `CC(C)[C@@H]1NC(=O)[C@@H]2CCCN2C(=O)[C@H](Cc2ccccc2)NC(=O)CNC(=O)[C@H](C)NC(=O)[C@H](C)NC(=O)[C@H](Cc2ccccc2)NC(=O)[C@H](Cc2ccccc2)NC1=O` (cyclo(AAGFPVFF)), the outcome with Human alphaherpesvirus 2 was inactive.

Regarding `CC(C)C[C@@H]1NC(=O)[C@H](Cc2ccc(O)cc2)NC(=O)[C@@H]2CCCN2C(=O)[C@H](C(C)C)NC(=O)[C@H](C)NC(=O)[C@H](Cc2ccccc2)NC(=O)[C@@H]2CCCN2C(=O)[C@H](C(C)C)NC1=O` [MICROTOENIN A] (cyclo(AVPYLVPF)), the IC50 in test [3], in test [4] and in test [5] was > 100 µg/mL each time.

Consider `CC[C@H](C)[C@@H]1NC(=O)[C@@H]2CCCN2C(=O)[C@H](CC(C)C)NC(=O)[C@@H]2CCCN2C(=O)[C@H](Cc2ccccc2)NC(=O)[C@H](CC(N)=O)NC(=O)[C@H](Cc2ccc(O)cc2)NC(=O)[C@@H]2CCCN2C1=O` [MICROTOENIN C] (cyclo(FPLPIPYN)), for which the half-maximal inhibitory concentration (IC50) in test [3], in test [4] and in test [5] was > 100 µg/mL in each case.

Turning to `CC(C)C[C@@H]1NC(=O)[C@H](C(C)C)NC(=O)[C@@H]2CCCN2C(=O)[C@H](Cc2ccccc2)NC(=O)[C@H](C)NC(=O)[C@H](C(C)C)NC(=O)[C@@H]2CCCN2C(=O)[C@H](Cc2ccc(O)cc2)NC1=O` (cyclo(AFPVLYPV)), the outcome in the test with Human alphaherpesvirus 2 was inactive.

For the compound `C[C@@H]1O[C@@H](O[C@@H]2[C@H]3O[C@@H](c4ccc(O)c(O)c4)CO[C@@H]3O[C@H](CO)[C@H]2OC(=O)/C=C/c2ccc(O)c(O)c2)[C@H](O)[C@H](O)[C@H]1O`, the results for the inhibition in test [1] and in test [2] were 99.7% and 75.5%, respectively. The outcome with Human alphaherpesvirus 2 was inactive.

For `CC(C)[C@@H]1NC(=O)[C@H](Cc2ccccc2)NC(=O)[C@H](Cc2ccccc2)NC(=O)[C@H](C)NC(=O)[C@H](C)NC(=O)CNC(=O)[C@H](Cc2ccccc2)NC(=O)[C@@H]2CCCN2C1=O` [MICROTOENIN B] (cyclo(AAFFVPFG)), the IC50 in test [3], in test [4] and in test [5] was > 100 µg/mL in each case.

Regarding `CC[C@@H](C)[C@@H]1NC(=O)[C@@H]2CCCN2C(=O)[C@H](Cc2ccc(O)cc2)NC(=O)[C@H](CC(N)=O)NC(=O)[C@H](Cc2ccccc2)NC(=O)[C@@H]2CCCN2C(=O)[C@H](CC(C)C)NC(=O)[C@@H]2CCCN2C1=O`, in the test with Human alphaherpesvirus 2, the result was inactive.

The record behind these values is ChEMBL document CHEMBL1151228, “Three cyclooctapeptides and one glycoside from Microtoena prainiana” (J Nat Prod, 2004).
